Assay results reported in ChEMBL document CHEMBL4020833, “A Systematic Exploration of Macrocyclization in Apelin-13: Impact on Binding, Signaling, Stability, and Cardiovascular Effects” (J Med Chem, 2018).
The source made the active and inactive calls. The rule behind the calls is not given here. Starred links: 1 amine or outer side, 2 acyl side, 3 side chain; linkers in the order of their positions; H or OH if unused. Positions of bridges follow the written chain, without caps; N, C: chain ends. Non-standard residues stand in square brackets, D forms with d. Residues, ends and D or L forms follow the SMILES beside them. X2 = N=C(N)NCCC[C@@H](C(=O)[*:2])N(CC=[*:3])[*:1]; X4 = O=C([C@H](CO)N(CC=[*:3])[*:1])[*:2]; AllylGly = C=CC[C@H](N)C(=O)O; pGlu = O=C1CC[C@@H](C(=O)O)N1; Nle = CCCC[C@H](N)C(=O)O

Legend:
Apelin receptor [1] = target: T1, Apelin receptor (Homo sapiens, UniProt P35414); test: Displacement of [125I]-[Nle75, Tyr77] Pyr1-apelin-13 from YFP-tagged human APJ receptor expressed in HEK293 cell membranes after 1 hr by gamma-counting method
T1 sequence (P35414 whole entry): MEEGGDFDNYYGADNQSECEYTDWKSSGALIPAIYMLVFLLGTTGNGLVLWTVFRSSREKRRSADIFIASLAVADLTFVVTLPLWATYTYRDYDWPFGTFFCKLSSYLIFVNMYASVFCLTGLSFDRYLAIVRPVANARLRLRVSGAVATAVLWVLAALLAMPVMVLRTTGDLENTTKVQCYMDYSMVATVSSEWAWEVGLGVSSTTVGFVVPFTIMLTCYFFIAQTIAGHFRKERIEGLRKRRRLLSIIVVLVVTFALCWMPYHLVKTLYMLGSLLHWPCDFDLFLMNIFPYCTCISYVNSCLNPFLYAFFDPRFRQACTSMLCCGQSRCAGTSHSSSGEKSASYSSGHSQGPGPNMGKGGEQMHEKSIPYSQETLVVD

[2] = Half life in rat plasma at 1 mM by UPLC-MS analysis; assay type: ADME, cell-free
How it was run: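 Male rat plasma incubated with peptide at 37 °C for 2, 4, 7, 24 h (or 10, 20, 60, 120 min for short-lived peptides); quenched with acetonitrile-ethanol (1:1) plus nicotinamide internal standard, then UPLC-MS. Percent remaining fitted to exponential decay for half-life; means ± SEM of three independent experiments. 1 mM is the stock solution.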

Apelin receptor [3] = target: T1, Apelin receptor; test: Activity at human APJ receptor expressed in HEK293 cells assessed as dissociation of Galphai1 from Gbetagamma subunit after 5 mins by BRET assay; assay type: cell-based
Apelin receptor [4] = target: T1, Apelin receptor; test: Activity at GFP10-tagged human APJ receptor expressed in HEK293 cells assessed as induction of RlucII-tagged beta-arrestin-2 recruitment after 30 mins by BRET assay; assay type: cell-based
Rattus norvegicus [5] = test: Hypotensive activity in Sprague-Dawley rat assessed as reduction in systemic arterial blood pressure at 65 nmol/kg, iv administered over 10 secs; assay type: functional, organism-based
How it was run: (§1)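 Male Sprague-Dawley rats (250-350g) anesthetized with intramuscular ketamine/xylazine (87/13 mg/kg), kept on a thermostatic pad. Carotid catheter for arterial pressure; jugular bolus of saline vehicle, then 5 min later peptide (19.6 or 65 nmol/kg; 0.25 ml over 10 s), followed by a saline flush.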

Apelin receptor [6] = target: T1, Apelin receptor; test: Induction of human HA-tagged APJ receptor internalization expressed in HEK293 cells after 30 mins by ELISA; assay type: cell-based
[7] = AUC in Sprague-Dawley rat at 3 mg/kg, iv measured up to 120 mins by LC-MS/MS analysis; assay type: ADME, organism-based; set-up: dose 3 mg/kg, time < 2 hr, route intravenous; settings: in vivo
How it was run: (§2)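 Male Sprague-Dawley rats (250-350g) under intramuscular ketamine/xylazine (87/13 mg/kg); compound in 350 µL normal saline given via jugular vein. Carotid blood drawn into EDTA tubes at 1, 5, 10, 15, 30, 60, 120 min (1, 2, 5, 10, 15 min for Pyr-apelin-13), centrifuged for plasma, acetonitrile precipitation with internal standard, LC-MS/MS (ESI+, MRM).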

[8] = Drug level in Sprague-Dawley rat plasma at 3 mg/kg, iv measured at 5 mins by LC-MS/MS; assay type: ADME, organism-based; how it was run: as §2
Rattus norvegicus [9] = test: Hypotensive activity in Sprague-Dawley rat assessed as reduction in systemic arterial blood pressure at 19.5 or 65 nmol/kg, iv administered over 10 secs; assay type: functional; how it was run: as §1
Heart [10] = test: Inotropic activity in Langendorff isolated-perfused Sprague-Dawley rat heart assessed as drug level causing maximum increase in left ventricular developed pressure efficacy relative to baseline control; assay type: functional
How it was run: (§3)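 Sprague-Dawley rat hearts isolated and perfused in Langendorff mode with increasing peptide concentrations from 0.001 to 0.3 nM. Increase in left ventricular developed pressure recorded as the inotropic read-out, expressed as % from baseline; compared with buffer by unpaired parametric t test.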

Heart [11] = test: Inotropic activity in Langendorff isolated-perfused Sprague-Dawley rat heart assessed as increase in left ventricular developed pressure efficacy at 0.03 nM relative to baseline control; assay type: functional; settings: in the assay text read “0.003 nM” for “0.03 nM”; how it was run: as §3
Heart [12] = test: Inotropic activity in Langendorff isolated-perfused Sprague-Dawley rat heart assessed as increase in left ventricular developed pressure efficacy at 0.003 nM relative to baseline control; assay type: functional; how it was run: as §3

SMILES | Ki (Apelin receptor [1]) | half-life at 1000 µM [2] | EC50 (Apelin receptor [3]) | EC50 (Apelin receptor [4]) | other results
C=CC[C@H](NC(=O)[C@@H]1CCCN1C(=O)[C@H](CCCC)NC(=O)[C@@H]1CCCN1C(=O)[C@H](CC=C)NC(=O)[C@H](CCCCN)NC(=O)[C@H](Cc1cnc[nH]1)NC(=O)[C@H](CO)NC(=O)[C@H](CC(C)C)NC(=O)[C@H](CCCNC(=N)N)NC(=O)[C@@H]1CCCN1C(=O)[C@H](CCCNC(=N)N)NC(=O)[C@@H]1CCC(=O)N1)C(=O)O ([pGlu]RPRLSHK[AllylGly]P[Nle]P[AllylGly]-OH) | 2.1 nM | 2.4 h | 2 nM | 145 nM | –
CCCC[C@H](NC(=O)[C@@H]1C/C=C\C[C@H](NC(=O)[C@H](CC(C)C)NC(=O)[C@H](CCCNC(=N)N)NC(=O)[C@@H]2CCCN2C(=O)[C@H](CCCNC(=N)N)NC(=O)[C@@H]2CCC(=O)N2)C(=O)N[C@@H](Cc2cnc[nH]2)C(=O)N[C@@H](CCCCN)C(=O)NCC(=O)N1)C(=O)N1CCC[C@H]1C(=O)N[C@@H](Cc1ccccc1)C(=O)O ([pGlu]RPRL[AllylGly]HKG[AllylGly][Nle]PF-OH; staple (Z) 6-10) | 268 nM | 4.1 h | – | – | –
CCCC[C@@H]1NC(=O)[C@@H]2CCCN2C(=O)CNC(=O)[C@@H](NC(=O)[C@H](Cc2cnc[nH]2)NC(=O)[C@H](CO)NC(=O)[C@H](CC(C)C)NC(=O)[C@H](CCCNC(=N)N)NC(=O)[C@@H]2CCCN2C(=O)[C@H](CCCNC(=N)N)NC(=O)[C@@H]2CCC(=O)N2)C/C=C\C[C@@H](C(=O)N[C@@H](Cc2ccccc2)C(=O)O)NC1=O ([pGlu]RPRLSH[AllylGly]GP[Nle][AllylGly]F-OH; staple (Z) 8-12) | 14 nM | 4.6 h | 30 nM | 825 nM | –
CCCC[C@@H]1NC(=O)[C@@H]2CCCN2C(=O)[C@@H](NC(=O)[C@@H](CCCCN)NC(=O)[C@H](Cc2cnc[nH]2)NC(=O)[C@H](CO)NC(=O)[C@H](CC(C)C)NC(=O)[C@H](CCCNC(=N)N)NC(=O)[C@@H]2CCCN2C(=O)[C@H](CCCNC(=N)N)NC(=O)[C@@H]2CCC(=O)N2)C/C=C\C[C@@H](C(=O)O)NC(=O)[C@@H]2CCCN2C1=O | – | – | – | – | Activity (Rattus norvegicus [5]): Active
CC(C)C[C@H](NC(=O)[C@H](CCCNC(=N)N)NC(=O)[C@@H]1CCCN1C(=O)[C@H](CCCNC(=N)N)NC(=O)[C@@H]1CCC(=O)N1)C(=O)N[C@@H](CO)C(=O)N[C@H]1C/C=C\C[C@@H](C(=O)N2CCC[C@H]2C(=O)N[C@@H](Cc2ccccc2)C(=O)O)NC(=O)[C@@H]2CCCN2C(=O)CNC(=O)[C@H](CCCCN)NC1=O ([pGlu]RPRLS[AllylGly]KGP[AllylGly]PF-OH; staple (Z) 7-11) | 1.4 nM | 6.6 h | 20 nM | 400 nM | –
CCCC[C@H](NC(=O)[C@@H]1CCCN1C(=O)CNC(=O)[C@@H]1C/C=C\CN(C(=O)[C@@H]2CCCN2C(=O)[C@H](CCCNC(=N)N)NC(=O)[C@@H]2CCC(=O)N2)[C@@H](CCCNC(=N)N)C(=O)N[C@@H](CC(C)C)C(=O)N[C@@H](CO)C(=O)N[C@@H](Cc2cnc[nH]2)C(=O)N1)C(=O)N1CCC[C@H]1C(=O)N[C@@H](Cc1ccccc1)C(=O)O ([pGlu]RP[X2]LSH[AllylGly]GP[Nle]PF-OH; staple (Z) 4-8) | 9.1 nM | 7.7 h | 19 nM | 512 nM | –
CCCC[C@@H]1NC(=O)[C@@H]2CCCN2C(=O)[C@@H](NC(=O)[C@H](CCCCN)NC(=O)[C@H](Cc2cnc[nH]2)NC(=O)[C@H](CO)NC(=O)[C@H](CC(C)C)NC(=O)[C@H](CCCNC(=N)N)NC(=O)[C@@H]2CCCN2C(=O)[C@H](CCCNC(=N)N)NC(=O)[C@@H]2CCC(=O)N2)C/C=C\C[C@@H](C(=O)O)NC(=O)[C@@H]2CCCN2C1=O [listing 1 of 2 here] | – | 8.6 h | – | – | Ki (Apelin receptor [1]; hek293): 1.1 nM; EC50 (Apelin receptor [6]; hek293): 469 nM; AUC at 2 h [7]: 4100 ng·h/mL; concentration at 5 min [8]: 5.6 µM; EC50 (Apelin receptor [3]; hek293): 19 nM; EC50 (Apelin receptor [4]; hek293): 272 nM
CCCC[C@H](NC(=O)[C@@H]1CCCN1C(=O)CNC(=O)[C@H](CCCCN)NC(=O)[C@H](Cc1cnc[nH]1)NC(=O)[C@@H]1C/C=C\C[C@H](NC(=O)[C@@H]2CCC(=O)N2)C(=O)N2CCC[C@H]2C(=O)N[C@@H](CCCNC(=N)N)C(=O)N[C@@H](CC(C)C)C(=O)N1)C(=O)N1CCC[C@H]1C(=O)N[C@@H](Cc1ccccc1)C(=O)O | 509 nM | 0.7 h | – | – | –
CCCC[C@H](NC(=O)[C@@H]1C/C=C\CN(C(=O)[C@H](CC(C)C)NC(=O)[C@H](CCCNC(=N)N)NC(=O)[C@@H]2CCCN2C(=O)[C@H](CCCNC(=N)N)NC(=O)[C@@H]2CCC(=O)N2)[C@@H](CO)C(=O)N[C@@H](Cc2cnc[nH]2)C(=O)N[C@@H](CCCCN)C(=O)NCC(=O)N1)C(=O)N1CCC[C@H]1C(=O)N[C@@H](Cc1ccccc1)C(=O)O ([pGlu]RPRL[X4]HKG[AllylGly][Nle]PF-OH; staple (Z) 6-10) | 188 nM | > 24 h | – | – | –
CCCC[C@H](NC(=O)[C@@H]1CCCN1C(=O)CNC(=O)[C@H](CCCCN)NC(=O)[C@@H]1C/C=C\C[C@H](NC(=O)[C@H](CCCNC(=N)N)NC(=O)[C@@H]2CCC(=O)N2)C(=O)N[C@@H](CCCNC(=N)N)C(=O)N[C@@H](CC(C)C)C(=O)N[C@@H](CO)C(=O)N1)C(=O)N1CCC[C@H]1C(=O)N[C@@H](Cc1ccccc1)C(=O)O | – | 3.9 h | – | – | Activity (Rattus norvegicus [9]): <=40 mmHg; Activity (Heart [10]): Active
CCCC[C@H](NC(=O)[C@@H]1CCCN1C(=O)CNC(=O)[C@H](CCCCN)NC(=O)[C@H](Cc1cnc[nH]1)NC(=O)[C@H](CO)NC(=O)[C@@H]1C/C=C\C[C@H](N)C(=O)N[C@@H](CCCNC(=N)N)C(=O)N2CCC[C@H]2C(=O)N[C@@H](CCCNC(=N)N)C(=O)N1)C(=O)N1CCC[C@H]1C(=O)N[C@@H](Cc1ccccc1)C(=O)O | 5.7 nM | 0.8 h | 23 nM | 834 nM | –
CSCC[C@H](NC(=O)[C@@H]1CCCN1C(=O)CNC(=O)[C@H](CCCCN)NC(=O)[C@H](Cc1cnc[nH]1)NC(=O)[C@H](CO)NC(=O)[C@H](CC(C)C)NC(=O)[C@H](CCCNC(=N)N)NC(=O)[C@@H]1CCCN1C(=O)[C@H](CCCNC(=N)N)NC(=O)[C@@H]1CCC(=O)N1)C(=O)N1CCC[C@H]1C(=O)N[C@@H](Cc1ccccc1)C(=O)O | – | – | – | – | AUC at 2 h [7]: 3.33 ng·h/mL; Efficacy (Heart [11]): 81%; Activity (Heart [10]): 30 pM
CCCC[C@@H]1NC(=O)[C@@H]2CCCN2C(=O)[C@@H](NC(=O)[C@H](CCCCN)NC(=O)[C@H](Cc2cnc[nH]2)NC(=O)[C@H](CO)NC(=O)[C@H](CC(C)C)NC(=O)[C@H](CCCNC(=N)N)NC(=O)[C@@H]2CCCN2C(=O)[C@H](CCCNC(=N)N)NC(=O)[C@@H]2CCC(=O)N2)C/C=C\C[C@@H](C(=O)O)NC(=O)[C@@H]2CCCN2C1=O [listing 2 of 2 here] | – | – | – | – | Efficacy (Heart [12]): 217%; Activity (Heart [10]): 3 pM
CCCC[C@@H]1NC(=O)[C@@H]2CCCN2C(=O)[C@@H](NC(=O)[C@H](CCCCN)NC(=O)[C@H](Cc2cnc[nH]2)NC(=O)[C@H](CO)NC(=O)[C@H](CC(C)C)NC(=O)[C@H](CCCNC(=N)N)NC(=O)[C@@H]2CCCN2C(=O)[C@H](CCCNC(=N)N)NC(=O)[C@@H]2CCC(=O)N2)CCN(S(=O)(=O)c2ccccc2[N+](=O)[O-])C/C=C\C[C@@H](C(=O)O)NC(=O)[C@@H]2CCCN2C1=O | 0.15 nM | 6.8 h | 1.3 nM | 57 nM | EC50 (Apelin receptor [6]): 45 nM; AUC at 2 h [7]: 2800 ng·h/mL; concentration at 5 min [8]: 2.5 µM; Activity (Rattus norvegicus [9]): <=40 mmHg; Activity (Heart [10]): 3 pM
